The record followed here is ChEMBL document CHEMBL4513216, “Probing the Open Global Health Chemical Diversity Library for Multistage-Active Starting Points for Next-Generation Antimalarials” (ACS Infect Dis, 2020).

Structures are written as SMILES.

A short description of the data set: Toxicity liver stage against HepG2, at 10uM. The data set is classed as cell-based. Also on record: test concentration 10 uM, cell line HepG2-A16-CD81EGFP. The note with it: human, HepG2-A16-CD81EGFP cells; read-out: INHIBITION
The method, boiled down:
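Uninfected HepG2-A16-CD81EGFP cells, 3 × 10^3 per well, 1536-well, plated on prespotted compound at 10 μM final, parasite-free screening media added to match infected plates; puromycin 10 μM positive, DMSO 0.5% negative; run in parallel with 48 h PbLuc assay at 37 °C, 5% CO2; viability by CellTiter-Glo luminescence, normalized to controls.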
As to `Cc1noc([C@@H]2C[C@H](NC(=O)NC3CCCCC3)CN2C)n1`, the cytotoxicity at 10 µM is 3.23%.

As for `O=S1(=O)c2cnccc2OC(COc2ccccc2)CN1CC1CC1` (configuration not stated), the cytotoxicity at 10 µM is -1.16%.

`CCOC(=O)[C@H]1[C@@H](O)C(=O)N(C)C12CCN(C(=O)CC(C)C)CC2`: the cytotoxicity at 10 µM is -5.12%.

Consider `Cn1ccc2c(C(=O)NCCCN3CCOCC3)cccc21`, for which the cytotoxicity at 10 µM was -0.452%.

For the compound `CSCCC(C)(O)CNC(=O)Nc1ccccc1C` (configuration not stated), the cytotoxicity at 10 µM was -1.44%.

On to `CCOCC(=O)NCCc1nc(C2CC2)cc(C(F)(F)F)n1`, for which the cytotoxicity at 10 µM was 1.01%.

With `COC(=O)c1sccc1S(=O)(=O)N1CCC(Oc2cccc(C)n2)CC1`, the cytotoxicity at 10 µM is 6.48%.

Regarding `Cc1cccnc1NC(=O)c1ccc(-n2cncn2)nn1`, the cytotoxicity at 10 µM is -1.52%.

`Cn1ncc2c1C(COCC1CC1)CN(Cc1ccncc1)C2` (configuration not stated): the cytotoxicity at 10 µM was determined as 7.22%.

For `CN(C)C(=O)C1OC2(CCN(C(=O)c3ccoc3)CC2)c2ccccc21` (configuration not stated), the cytotoxicity at 10 µM worked out at 5.63%.

As to `CCN(CC)C(=O)Cn1c(C)cc2nc(SC)n(CC(C)C)c(=O)c21`, the cytotoxicity at 10 µM is -12.8%.

With `COC[C@@]12CCO[C@@H]1CCN(C(=O)Cc1ccccc1F)C2`, the cytotoxicity at 10 µM is -7.27%.

As to `CCCN(C(=O)CS(=O)(=O)c1ccccc1)c1cccc(C)c1`, the cytotoxicity at 10 µM was found to be 2.08%.

For `O=C(O)Cn1nc(C2CC2)c2c(-c3ccco3)ccnc21`, the cytotoxicity at 10 µM is -3.96%.

With `Cn1nc(C(=O)N2CCCC2)c(F)c1NC(=O)Cc1ccccc1`, the cytotoxicity at 10 µM was found to be 1.41%.

On to `CCn1nccc1CNC(=O)C1CCCC1`, for which the cytotoxicity at 10 µM is -18.5%.

With `Cn1ccc(C(=O)N2CCCC2c2cc[nH]n2)n1` (configuration not stated), the cytotoxicity at 10 µM is -1.26%.

On to `CC(C)C(=O)N1CCC(c2nc3ccccn3c2NC(C)(C)C)CC1`, for which the cytotoxicity at 10 µM turned out to be 5.86%.

Regarding `CC(=O)N1CCC(CCc2ccnc(NC(=O)c3ccccn3)c2)CC1`, the cytotoxicity at 10 µM turned out to be 0.15%.

`O=C(NCc1ccccc1)C1CN(c2ccccn2)CCO1` (configuration not stated): the cytotoxicity at 10 µM was -2.44%.

`O=C(CCn1c(C(F)F)cc2cccnc21)NC1CC1`: the cytotoxicity at 10 µM is -1.71%.

`Cc1cc(C)nc(C2CCN(C(=O)CCn3nnc4ccccc43)C2)n1` (configuration not stated): the cytotoxicity at 10 µM was -0.834%.

In the case of `O=C(c1cccc2cccnc12)N1CC[C@@]2(CCCO2)[C@@H](O)C1`, the cytotoxicity at 10 µM is -23.8%.

Turning to `Cc1nc(C2CCCN2C(=O)Cc2ccc3c(c2)OCO3)nc(O)c1C` (configuration not stated), the cytotoxicity at 10 µM was -34.9%.

In the case of `Nc1cncc(C(=O)N2Cc3ccccc3OC3(CCOCC3)C2)c1`, the cytotoxicity at 10 µM turned out to be 11.9%.

As for `CC(=O)N1CCC(c2nccnc2Nc2ncc(C)s2)CC1`, the cytotoxicity at 10 µM stood at 10.1%.

In the case of `O=C(Cc1ccsc1)N1CCOC(c2nc(-c3ncccn3)no2)C1` (configuration not stated), the cytotoxicity at 10 µM is -7.83%.

Take `CNc1ncc(CN2CCC(c3nnsc3S(C)(=O)=O)CC2)cn1`: the cytotoxicity at 10 µM is -0.085%.

As to `COc1ccc(CN2CCC(c3cc(O)nc(C)n3)C2)c(F)c1` (configuration not stated), the cytotoxicity at 10 µM was found to be 0.442%.

For `Cc1nc(C2CCN(S(=O)(=O)c3ccc(Cl)cc3)CC2)n[nH]1`, the cytotoxicity at 10 µM worked out at 10.6%.

As to `Cc1oc(-c2ccco2)nc1CN1CCc2cnc(C(C)C)nc2C1`, the cytotoxicity at 10 µM was found to be 0.0371%.

On to `CSc1c[nH]nc1NS(=O)(=O)c1cc(F)ccc1Cl`, for which the cytotoxicity at 10 µM was -7.23%.

As for `Cc1cnn(CC(C)Nc2nc3ccccc3o2)c1` (configuration not stated), the cytotoxicity at 10 µM was -9.49%.

On to `c1cc(NCc2ccsc2)cc(-c2nnc[nH]2)c1`, for which the cytotoxicity at 10 µM is -54.5%.

As to `CC(C)N(C(=O)Cn1cc(Cl)cn1)c1ccccc1`, the cytotoxicity at 10 µM is -1.18%.

With `COc1cccnc1NC(=O)COC1CCCC1`, the cytotoxicity at 10 µM was found to be 8.06%.

On to `N#CCCN(Cc1cccnc1)C(=O)c1ccn(-c2ccccc2)n1`, for which the cytotoxicity at 10 µM was found to be 13.9%.

Regarding `CCCc1noc(C(C)S(=O)(=O)Cc2nc(C3CC3)no2)n1` (configuration not stated), the cytotoxicity at 10 µM was -9.02%.

With `Cc1oc(NC(=O)C(C)N2CCN(CCO)CC2)c(C#N)c1C` (configuration not stated), the cytotoxicity at 10 µM was -13.6%.

As to `CCc1noc(CS(=O)(=O)CC=C(C)C)n1`, the cytotoxicity at 10 µM was 5.41%.

For `O=S(=O)(NCc1cccnc1OC1CCCC1)N1CCCCC1`, the cytotoxicity at 10 µM is -3.82%.

`Cc1nc2n(n1)CC(NCC(=O)N(C)Cc1cccs1)CC2` (configuration not stated): the cytotoxicity at 10 µM was -0.189%.

In the case of `CNC(=O)C(C)(C)CNC(=O)Nc1ccncc1C`, the cytotoxicity at 10 µM is -12.1%.

Turning to `O=C1CC(N(C(=O)CCc2cc(F)ccc2F)C2CC2)C(=O)N1` (configuration not stated), the cytotoxicity at 10 µM was determined as 3.62%.

Consider `Cc1ccc(-c2nnc(C(C)N3CCc4cncnc4C3)o2)cc1` (configuration not stated), for which the cytotoxicity at 10 µM was found to be 0.776%.

Turning to `Cc1nc(CN(C)c2cc(N3CCCC3CO)ncn2)cs1` (configuration not stated), the cytotoxicity at 10 µM worked out at 4.53%.

Regarding `Cn1cc(CNc2cnn(CC3CCCO3)c2)c(-c2ccncc2)n1` (configuration not stated), the cytotoxicity at 10 µM is 4.4%.

As for `COc1ccc(CNC2CCN(c3ccccc3)C2)c(OC)c1OC` (configuration not stated), the cytotoxicity at 10 µM is 7.49%.

Turning to `CO[C@H]1CO[C@@]2(CCCN(C(=O)C3CC=CC3)C2)C1`, the cytotoxicity at 10 µM is -98.6%.

As to `Cc1csc2ncc(-c3ccnc(N4CCCC[C@@H]4CO)n3)c(=O)n12`, the cytotoxicity at 10 µM was 9.12%.

For the compound `CCCc1nnc2sc(C3CCN(CC)CC3)nn12`, the cytotoxicity at 10 µM is 4.6%.

For the compound `Cn1c(CN2CCCC(Cn3cc(CCO)nn3)C2)cc2ccccc21` (configuration not stated), the cytotoxicity at 10 µM was -0.849%.

Turning to `Cn1cc(Cl)c(CN2CCCC(Cn3cc(CO)nn3)C2)n1` (configuration not stated), the cytotoxicity at 10 µM turned out to be 1.18%.

With `CCc1ncc(C(=O)N(C)C(C)c2ccc3c(c2)OCCO3)cn1` (configuration not stated), the cytotoxicity at 10 µM was -2.96%.

For `CC(C)Oc1ccc2c(NC(=O)[C@H](C)O)nn(CC(F)(F)F)c2c1`, the cytotoxicity at 10 µM is -4.87%.

Consider `OC1CCCN(CCNc2ncc(Cl)cc2F)C1` (configuration not stated), for which the cytotoxicity at 10 µM was determined as 8.81%.

Take `CCCN1CCN(C(=O)c2ccnc(N)c2)[C@H]2CS(=O)(=O)C[C@H]21`: the cytotoxicity at 10 µM worked out at 2.77%.

For `Cc1c(C(=O)N(C)c2ccccc2)cccc1N(C)S(C)(=O)=O`, the cytotoxicity at 10 µM stood at 6.36%.

Regarding `COc1ccc(CNC(=O)CCN2CCOC(C(F)(F)F)C2)cc1` (configuration not stated), the cytotoxicity at 10 µM turned out to be 4.3%.

In the case of `CCc1cc(O)nc(C2CCCN2C(=O)c2cccnc2)n1` (configuration not stated), the cytotoxicity at 10 µM was -1.54%.

Consider `CCCN(CC)c1ccc(C(=O)N2CCCC2c2cnn(C)c2)cn1` (configuration not stated), for which the cytotoxicity at 10 µM was -6.75%.

As for `CN(C)S(=O)(=O)c1ccc(CN2CCCC2c2cccs2)o1` (configuration not stated), the cytotoxicity at 10 µM is -3.31%.

Take `Cn1cc(C2CCCN2C(=O)c2ccc(NC3CC3)nc2)cn1` (configuration not stated): the cytotoxicity at 10 µM was -14.4%.

Consider `Cc1ncc2c(n1)CN(Cc1nnc(-c3ccccc3)o1)CC2`, for which the cytotoxicity at 10 µM is -9.77%.

As for `Cc1ccccc1OCCCC(=O)NCC1CN(C)CCO1` (configuration not stated), the cytotoxicity at 10 µM was -8.69%.

For `Cc1cnn(CC2CCCN2Cc2cc(C)no2)c1` (configuration not stated), the cytotoxicity at 10 µM was -1.66%.

Take `Cc1nc(C)n(CC2CN(Cc3cscn3)CCO2)n1` (configuration not stated): the cytotoxicity at 10 µM was -4.22%.

Take `CCCc1noc(CN2CCC(C(=O)Nc3cnn(CC)c3)CC2)n1`: the cytotoxicity at 10 µM was -0.988%.

On to `CCOc1ncccc1CNCc1c(C(C)C)nn(C)c1N(C)C`, for which the cytotoxicity at 10 µM is -8.19%.

With `Cc1ccc(CNC(=O)CN2C=Nc3ccccc3S2(=O)=O)s1`, the cytotoxicity at 10 µM turned out to be 0.347%.

For `Cc1ccc(CC(=O)N2CSCC2C(=O)N(C)Cc2ccco2)o1` (configuration not stated), the cytotoxicity at 10 µM was -4.32%.

As for `CC(NC(=O)c1ccc2c(c1)OCC(=O)N2)c1ccccc1F` (configuration not stated), the cytotoxicity at 10 µM is -4.42%.

As for `CC(=O)Nc1nc(C(=O)N2CCCC(c3cc(C)[nH]n3)C2)cs1` (configuration not stated), the cytotoxicity at 10 µM is -8.85%.

On to `Cc1ccc(N2CCCN(C(=O)C(C(C)C)n3cncn3)CC2)nn1` (configuration not stated), for which the cytotoxicity at 10 µM is -5.99%.

Turning to `O=C(c1cccc(Cn2ccnc2)c1)N1CCCC(n2ccnc2)C1` (configuration not stated), the cytotoxicity at 10 µM is -6.61%.

In the case of `Cc1ccc(C(=O)N2CCN(Cc3nc(C(C)C)no3)CC2)c(=O)[nH]1`, the cytotoxicity at 10 µM was -7.67%.

As for `CCc1cccc(N2CCC(NC(=O)c3ccc(=O)[nH]n3)CC2)c1`, the cytotoxicity at 10 µM is 5.8%.

Take `CNC(=O)NC(=O)Cn1cc(-c2ccccc2)cn1`: the cytotoxicity at 10 µM amounted to 3.37%.

For the compound `N#Cc1cc(NS(=O)(=O)c2ccc(C(=O)O)cc2F)ccc1F`, the cytotoxicity at 10 µM is -10.9%.

`Cc1cccc(NC(=O)NCCCn2nc3ccccn3c2=O)c1C`: the cytotoxicity at 10 µM was -6.73%.

As for `O=C(c1cc2cc(F)ccc2[nH]1)N1CCC(Nc2cccnn2)CC1`, the cytotoxicity at 10 µM was -5.97%.

For `CC(c1cccc(S(N)(=O)=O)c1)N(C)CCOc1ccccc1` (configuration not stated), the cytotoxicity at 10 µM is -3.83%.

As for `CCc1nccn1C1CCCN(C(=O)Cc2cn3ccccc3n2)C1` (configuration not stated), the cytotoxicity at 10 µM is -2.72%.

`Cc1cnn(CC2CCCN2C(=O)c2nccc3ccccc23)c1` (configuration not stated): the cytotoxicity at 10 µM is -2.14%.

With `CNS(=O)(=O)c1ccc(CNC(=O)NCC2CCOC2)cc1` (configuration not stated), the cytotoxicity at 10 µM was -2.65%.

As to `CC(Cn1cncc1-c1cnn(Cc2ccccc2)c1)N1CCCCC1` (configuration not stated), the cytotoxicity at 10 µM was 6.58%.

For the compound `COCC1CN(Cc2ccsc2)Cc2nn(C)cc21` (configuration not stated), the cytotoxicity at 10 µM came out at 5.15%.

With `CNC(=O)[C@H]1C[C@@H]2CN(Cc3c(C)noc3C)C[C@@H]2N1C(C)=O`, the cytotoxicity at 10 µM was -108%.

Consider `COc1cccc(CN2CCCC(c3nn(C)c4nccnc34)C2)c1` (configuration not stated), for which the cytotoxicity at 10 µM was -11.2%.

Turning to `c1cncc(COC[C@@H]2CCC[C@]23CNCCO3)c1`, the cytotoxicity at 10 µM was -96.1%.

Regarding `CN(C)CC(=O)N1CCOC2(CCCN(c3ncccc3F)C2)C1` (configuration not stated), the cytotoxicity at 10 µM was -9.84%.

`O=C(O)CC1CN(Cc2ccccc2)CCO1` (configuration not stated): the cytotoxicity at 10 µM amounted to 6.54%.

With `O=C([C@H]1C[C@H]2OCC[C@H]2N(C(=O)c2ccccn2)C1)N1CCCCO1`, the cytotoxicity at 10 µM amounted to 13.1%.

As for `COCC1CC2(CCN(Cc3cccnc3)CC2)CN1c1ncccn1` (configuration not stated), the cytotoxicity at 10 µM amounted to 3.71%.

Turning to `COc1ccccc1CCNC(=O)C1CCC(Cn2cnnn2)CC1` (configuration not stated), the cytotoxicity at 10 µM was determined as 1.61%.

In the case of `Cc1cc(C)cc(N2CCN(C(=O)CCN3C[C@H]4CC[C@@H]3C4)CC2=O)c1`, the cytotoxicity at 10 µM is -4.76%.

As to `C=c1ncsc1=C1NN=C(C2CCCN2C(=O)CCn2ccc(C)n2)O1` (configuration not stated), the cytotoxicity at 10 µM came out at 1.66%.
